According to ChEMBL document CHEMBL1955854, “New retinoid derivatives as back-ups of Adarotene” (Bioorg Med Chem, 2012):

Assays:
[1] = Chemical stability in aqueous buffer containing 5% DMSO and 5% tween 80 at pH 1.2 assessed as compound recovery in anoxic conditions after 3 hrs by UPLC analysis; type: physicochemical; conditions: read-out: Stability
Outline: (§1)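 Stability at 37 °C in aqueous buffer with 5% DMSO and 5% Tween 80 at pH 1.2, 6.8 or 7.4; percent recovery by HPLC/UPLC on BEH C18 column, water+0.1% TFA/acetonitrile gradient from 40% to 95% acetonitrile over 8 min, room temperature.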

[2] = Chemical stability in aqueous buffer containing 5% DMSO and 5% tween 80 at pH 6.8 assessed as compound recovery in anoxic conditions after 24 hrs by UPLC analysis; type: physicochemical; conditions: read-out: Stability; outline: as §1
[3] = Chemical stability in aqueous buffer containing 5% DMSO and 5% tween 80 at pH 7.4 assessed as compound recovery in anoxic conditions after 24 hrs by UPLC analysis; type: physicochemical; conditions: read-out: Stability; outline: as §1
[4] = Chemical stability in aqueous buffer containing 5% DMSO and 5% tween 80 at pH 1.2 assessed as compound recovery in anoxic conditions after 12 hrs by UPLC analysis; type: physicochemical; conditions: pH 1.2, 12 h; outline: as §1
[5] = test system: NCI-H460; assay: Antiproliferative activity against human NCI-H460 cells incubated for 24 hrs drug exposure measured after 48 hrs of recovery by sulforhodamine B assay; type: functional, cell-based
[6] = test system: A-431; assay: Antiproliferative activity against human A431 cells incubated for 24 hrs drug exposure measured after 48 hrs of recovery by sulforhodamine B assay; type: functional, cell-based
[7] = test system: NCI-H460; assay: Antitumor activity against human NCI-H460 cells xenografted in nude CD1 mouse assessed as tumor volume inhibition at 25 mg/kg, po administered qd 3 times per week for 2 weeks relative to control; type: functional; conditions: NCI-H460, 336 h, read-out: TGI
Outline: (§2)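 CD1 nude mice given s.c. right-flank NCI-H460 (3 × 10⁶) or A431 (5 × 10⁶) cells from culture on day 0; eight mice per group. Dosing began day 3 at ~50 mm³ tumors; vehicle 10% DMSO, 9% HPBCD, 14.4% PEG1000 in water. Diameters taken biweekly by caliper; mice weighed daily, maximum BWL% reported; Mann–Whitney versus vehicle.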

[8] = test system: NCI-H460; assay: Antitumor activity against human NCI-H460 cells xenografted in nude CD1 mouse assessed as tumor volume inhibition at 13 mg/kg, iv administered qd 3 times per week for 2 weeks relative to control; type: functional; conditions: NCI-H460, 336 h, read-out: TGI; outline: as §2
[9] = test system: A-431; assay: Antitumor activity against human A431 cells xenografted in nude CD1 mouse assessed as tumor volume inhibition at 25 mg/kg, po administered qd 3 times per week for 2 weeks relative to control; type: functional; conditions: A-431, 336 h, read-out: TGI; outline: as §2
[10] = test system: Mus musculus; assay: Toxicity in nude CD1 mouse xenografted with human NCI-H460 NSCLC cells assessed as body weight loss at 25 mg/kg, po administered qd 3 times per week for 2 weeks; type: organism-based; design: dose 25 mg/kg, route oral; conditions: in vivo, 336 h; outline: as §2
[11] = test system: Mus musculus; assay: Toxicity in nude CD1 mouse xenografted with human NCI-H460 NSCLC cells assessed as body weight loss at 13 mg/kg, iv administered qd 3 times per week for 2 weeks; type: organism-based; design: dose 13 mg/kg, route intravenous; conditions: in vivo, 336 h; outline: as §2
[12] = test system: Mus musculus; assay: Toxicity in nude CD1 mouse xenografted with human A431 cells assessed as body weight loss at 25 mg/kg, po administered qd 3 times per week for 2 weeks; type: organism-based, A-431; design: dose 25 mg/kg, route oral; conditions: in vivo, 336 h; outline: as §2
[13] = Solubility in water; type: physicochemical; conditions: buffer
[14] = Toxicity in po dosed nude CD1 mouse xenografted with human A431 cells assessed as mortality administered qd 3 times per week for 2 weeks; type: organism-based, A-431; conditions: in vivo
[15] = Toxicity in iv dosed nude CD1 mouse xenografted with human A431 cells assessed as mortality administered qd 3 times per week for 2 weeks; type: organism-based, A-431; conditions: in vivo
[16] = test system: A-431; assay: Antitumor activity against human A431 cells xenografted in nude CD1 mouse assessed as tumor volume inhibition at 35 mg/kg, ip administered qd 3 times per week for 2 weeks relative to control; type: functional; conditions: A-431, ip, 336 h, route intraperitoneal, read-out: TGI
Outline: (§3)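 A431 epidermoid carcinoma cells (5 × 10⁶) from in vitro culture were injected s.c. into the right flank of CD1 nude mice on day 0, with 8 mice per group. Dosing began on day 3, at tumors of about 50 mm³, on a qdx3/wx2w schedule. Vehicle was 10% DMSO, 9% HPBCD and 14.4% PEG1000 in water. Tumor diameters were measured twice weekly by caliper, and TVI% was taken versus the vehicle group (Mann–Whitney).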

[17] = test system: A-431; assay: Antitumor activity against human A431 cells xenografted in nude CD1 mouse assessed as tumor volume inhibition at 35 mg/kg, po administered qd 3 times per week for 2 weeks relative to control; type: functional; conditions: A-431, 336 h, read-out: TGI; outline: as §3
[18] = test system: Mus musculus; assay: Toxicity in nude CD1 mouse xenografted with human A431 cells assessed as body weight loss at 35 mg/kg, ip administered qd 3 times per week for 2 weeks; type: organism-based, A-431; design: dose 35 mg/kg, route intraperitoneal; conditions: in vivo, 336 h
Outline: (§4)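 CD1 nude mice bore s.c. A431 xenografts (5 × 10⁶ cells, right flank, 8 mice per group). Dosing started on day 3 on a qdx3/wx2w schedule, in vehicle of 10% DMSO, 9% HPBCD and 14.4% PEG1000 in water. Mice were weighed daily, and BWL% = 100 − (mean body weight day x / mean body weight day 1 × 100), with day 1 the first treatment day. The maximum BWL is reported.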

[19] = test system: Mus musculus; assay: Toxicity in nude CD1 mouse xenografted with human A431 cells assessed as body weight loss at 35 mg/kg, po administered qd 3 times per week for 2 weeks; type: organism-based, A-431; design: dose 35 mg/kg, route oral; conditions: in vivo, 336 h; outline: as §4
[20] = Chemical stability in aqueous buffer containing 5% DMSO and 5% tween 80 at pH 7.4 assessed as compound recovery in anoxic conditions after 6 hrs by UPLC analysis; type: physicochemical; conditions: read-out: Stability; outline: as §1
[21] = test system: A-431; assay: Antitumor activity against human A431 cells xenografted in nude CD1 mouse assessed as tumor volume inhibition at 37 mg/kg, ip administered qd 3 times per week for 2 weeks relative to control; type: functional; conditions: A-431, ip, 336 h, route intraperitoneal, read-out: TGI; outline: as §3
[22] = test system: A-431; assay: Antitumor activity against human A431 cells xenografted in nude CD1 mouse assessed as tumor volume inhibition at 37 mg/kg, po administered qd 3 times per week for 2 weeks relative to control; type: functional; conditions: A-431, 336 h, read-out: TGI; outline: as §3
[23] = test system: Mus musculus; assay: Toxicity in nude CD1 mouse xenografted with human A431 cells assessed as body weight loss at 37 mg/kg, ip administered qd 3 times per week for 2 weeks; type: organism-based, A-431; design: dose 37 mg/kg, route intraperitoneal; conditions: in vivo, 336 h; outline: as §4
[24] = test system: Mus musculus; assay: Toxicity in nude CD1 mouse xenografted with human A431 cells assessed as body weight loss at 37 mg/kg, po administered qd 3 times per week for 2 weeks; type: organism-based, A-431; design: dose 37 mg/kg, route oral; conditions: in vivo, 336 h; outline: as §4

## O=C(O)/C=C/c1ccc(-c2ccc(O)c(C34CC5CC(CC(C5)C3)C4)c2)cc1 [ADAROTENE]
[1]
  remaining at 3 h: > 99%
[2]
  remaining at 24 h: > 99%
[3]
  remaining at 24 h: > 99%
[4]
  Stability: Stable
[5]
  IC50: 200 nM
[6]
  IC50: 120 nM
[7]
  inhibition in vivo at 25 mg/kg: 34%
[8]
  inhibition in vivo at 13 mg/kg: 37%
[9]
  inhibition in vivo at 25 mg/kg: 36%
[10]
  Activity: 9%
[11]
  Activity: 8%
[12]
  Activity: 12%
[13]
  solubility: Insoluble
[14]
  MTD at 336 h: 25 mg/kg
[15]
  MTD at 336 h: 13 mg/kg

## Cl.NCCCCNC(=O)Oc1ccc(-c2ccc(/C=C/C(=O)O)cc2)cc1C12CC3CC(CC(C3)C1)C2
[1]
  remaining at 3 h: > 99%
[2]
  remaining at 24 h: > 99%
[3]
  remaining at 24 h: > 99%
[4]
  Stability: Stable
[5]
  IC50: 2600 nM
[6]
  IC50: 3400 nM
[16]
  inhibition in vivo at 35 mg/kg: 1%
[17]
  inhibition in vivo at 35 mg/kg: 0%
[18]
  Activity: 6%
[19]
  Activity: 3%
[13]
  solubility: Insoluble

## Cl.O=C(O)/C=C/c1ccc(-c2ccc(OC(=O)NCCN3CCOCC3)c(C34CC5CC(CC(C5)C3)C4)c2)cc1
[1]
  remaining at 3 h: > 99%
[2]
  remaining at 24 h: > 99%
[20]
  remaining at 6 h: > 99%
[3]
  remaining at 24 h: 85%
[4]
  Stability: Stable
[5]
  IC50: 920 nM
[6]
  IC50: 1400 nM
[21]
  inhibition in vivo at 37 mg/kg: 21%
[22]
  inhibition in vivo at 37 mg/kg: 0%
[23]
  Activity: 0%
[24]
  Activity: 0%
[13]
  solubility: Insoluble
